ChEMBL document CHEMBL1153389, “Identification of novel antibacterial peptides by chemoinformatics and machine learning” (2009)

Legend:
Assay type in all cases: functional
[1] = system: Pseudomonas aeruginosa; assay: Antimicrobial activity against Pseudomonas aeruginosa H103 after overnight incubation by broth microdilution method
Outline: (§1)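 Modified broth microdilution. Peptides are serially diluted in 0.01% acetic acid with 0.2% BSA at 10-fold the final concentration, then added to MH medium in polypropylene plates. Bacteria from an overnight culture are added to a final (2-7) × 10^5 CFU/mL. Plates are incubated overnight at 37 °C. MIC is the lowest concentration with no visible growth.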

[2] = system: Pseudomonas aeruginosa; assay: Antimicrobial activity against Pseudomonas aeruginosa H1001 expressing luciferase gene assessed as ratio antimicrobial IC50 for drug to Bac2A peptide by luminescence assay
Outline: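 Peptides are made by SPOT synthesis on cellulose, cleaved, and the spots placed in plate wells. Overnight P. aeruginosa H1001 (fliC::luxCDABE) is diluted 1:500 in 100 mM Tris-HCl pH 7.3 with 20 mM glucose and added to the wells. After 30 min, serial dilutions (8 rows) are made. Luminescence is read at 4 h. IC50 is taken from a sigmoid fit and expressed relative to Bac2A run in the same series.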

[3] = system: Pseudomonas aeruginosa; assay: Antimicrobial activity against multidrug-resistant Pseudomonas aeruginosa Brazil 9 isolate after overnight incubation by broth microdilution method
Outline: (§2)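 Modified broth microdilution in polypropylene 96-well plates with Mueller-Hinton (MH) medium. Bulk-synthesized peptides were serially diluted at 10-fold final strength in 0.01% acetic acid with 0.2% BSA, then added 1:10 to MH. Inoculum came from an overnight culture at a final (2-7) × 10^5 CFU/mL. Plates were incubated overnight at 37 °C. MIC was the lowest concentration with no visible growth.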

[4] = system: Pseudomonas aeruginosa; assay: Antimicrobial activity against multidrug-resistant Pseudomonas aeruginosa Brazil 198 isolate after overnight incubation by broth microdilution method; outline: as §2
[5] = system: Pseudomonas aeruginosa; assay: Antimicrobial activity against multidrug-resistant Pseudomonas aeruginosa Brazil 213 isolate after overnight incubation by broth microdilution method; outline: as §2
[6] = system: Pseudomonas aeruginosa; assay: Antimicrobial activity against Pseudomonas aeruginosa LES400 after overnight incubation by broth microdilution method; outline: as §2
[7] = system: Pseudomonas aeruginosa; assay: Antimicrobial activity against Pseudomonas aeruginosa H1030 after overnight incubation by broth microdilution method; outline: as §2
[8] = system: Pseudomonas aeruginosa; assay: Antimicrobial activity against Pseudomonas aeruginosa H1027 after overnight incubation by broth microdilution method; outline: as §1
[9] = system: Stenotrophomonas maltophilia; assay: Antimicrobial activity against Pseudomonas maltophilia ATCC 13637 after overnight incubation by broth microdilution method; outline: as §1
[10] = system: Enterobacter cloacae; assay: Antimicrobial activity against class C chromosomal beta lactamase expressing Enterobacter cloacae 218R after overnight incubation by broth microdilution method; outline: as §1
[11] = system: Escherichia coli; assay: Antimicrobial activity against extended-spectrum beta-lactamase producing Escherichia coli 63103 after overnight incubation by broth microdilution method; outline: as §1
[12] = system: Escherichia coli; assay: Antimicrobial activity against extended-spectrum beta-lactamase producing Escherichia coli 64771 after overnight incubation by broth microdilution method; outline: as §1
[13] = system: Klebsiella pneumoniae; assay: Antimicrobial activity against extended-spectrum beta-lactamase-resistant Klebsiella pneumoniae 61962 after overnight incubation by broth microdilution method; outline: as §2
[14] = system: Klebsiella pneumoniae; assay: Antimicrobial activity against extended-spectrum beta-lactamase-resistant Klebsiella pneumoniae 63575 after overnight incubation by broth microdilution method; outline: as §2
[15] = system: Staphylococcus aureus; assay: Antimicrobial activity against Staphylococcus aureus ATCC 25923 after overnight incubation by broth microdilution method; outline: as §2
[16] = system: Staphylococcus aureus; assay: Antimicrobial activity against methicillin-resistant Staphylococcus aureus C623 after overnight incubation by broth microdilution method; outline: as §2
[17] = system: Enterococcus faecalis; assay: Antimicrobial activity against Enterococcus faecalis ATCC 29212 after overnight incubation by broth microdilution method; outline: as §1
[18] = system: Enterococcus faecalis; assay: Antimicrobial activity against vancomycin-resistant Enterococcus faecalis w6190(VanA) isolate after overnight incubation by broth microdilution method; outline: as §2
[19] = system: Enterococcus faecalis; assay: Antimicrobial activity against vancomycin-resistant Enterococcus faecalis f43559 (VanB) isolate after overnight incubation by broth microdilution method; outline: as §2
[20] = system: Enterococcus faecium; assay: Antimicrobial activity against vancomycin-resistant Enterococcus faecium mic80(VanA) isolate after overnight incubation by broth microdilution method; outline: as §2
[21] = system: Enterococcus faecium; assay: Antimicrobial activity against vancomycin-resistant Enterococcus faecium t62764(VanB) isolate after overnight incubation by broth microdilution method; outline: as §2

| Substance | MIC [1] | Ratio IC50 [2] | MIC [3] | MIC [4] | MIC [6] | MIC [7] | MIC [8] | MIC [9] | MIC [10] | MIC [11] | MIC [12] | MIC [13] | MIC [14] | MIC [15] | MIC [16] | MIC [17] | MIC [18] | MIC [19] | MIC [20] | MIC [21] | further results |
| --- | --- | --- | --- | --- | --- | --- | --- | --- | --- | --- | --- | --- | --- | --- | --- | --- | --- | --- | --- | --- | --- |
| H-RKWIWRWFL-OH | 6.1 µM | 0.15 | 12 µM | 3.1 µM | 6.1 µM | 3.1 µM | 1.5 µM | 1.5 µM | 3 µM | 1.5 µM | 1.5 µM | 3.1 µM | 3.1 µM | 3.1 µM | 3.1 µM | 6.1 µM | 24 µM | 24 µM | 3.1 µM | 3.1 µM | MIC [5]: 6.1 µM |
| H-KRIMKLKMR-OH | > 226 µM | 6.5 | – | – | > 226 µM | > 226 µM | > 226 µM | > 226 µM | > 226 µM | > 226 µM | > 226 µM | > 226 µM | > 226 µM | > 226 µM | > 226 µM | > 226 µM | > 226 µM | > 226 µM | > 226 µM | > 226 µM | – |
| H-LRWWWIKRI-OH | 13 µM | 0.33 | 50 µM | 25 µM | 25 µM | 25 µM | 6.3 µM | 3.2 µM | 50 µM | 25 µM | 13 µM | 201 µM | 50 µM | 6.3 µM | 6.3 µM | 13 µM | 50 µM | 25 µM | 6.3 µM | 1.5 µM | MIC [5]: 50 µM |
| H-IWWKWRRWV-OH | 6 µM | 0.29 | 48 µM | 12 µM | 12 µM | 48 µM | 6 µM | 1.5 µM | 6 µM | 24 µM | 6 µM | 96 µM | 12 µM | 3 µM | 3 µM | 24 µM | 48 µM | 48 µM | 6 µM | 3 µM | MIC [5]: 48 µM |
| H-FRRWWKWFK-OH | 1.5 µM | 0.12 | 12 µM | 3 µM | 5.9 µM | 24 µM | 1.5 µM | 0.8 µM | 24 µM | 12 µM | 6.1 µM | 97 µM | 24 µM | 1.5 µM | 3 µM | 24 µM | 195 µM | 97 µM | 6.1 µM | 6.1 µM | MIC [5]: 5.9 µM |
| H-KIWWWWRKR-OH | 5.9 µM | 0.13 | 47 µM | 24 µM | 47 µM | 12 µM | 5.9 µM | 3 µM | 94 µM | 12 µM | 5.9 µM | 189 µM | 47 µM | 5.9 µM | 5.9 µM | 24 µM | 94 µM | 94 µM | 5.9 µM | 1.5 µM | MIC [5]: 47 µM |
| H-AVWKFVKRV-OH | 240 µM | 8.18 | – | 240 µM | 240 µM | > 240 µM | 120 µM | 60 µM | > 240 µM | 240 µM | 120 µM | > 240 µM | > 240 µM | 240 µM | 240 µM | > 240 µM | > 240 µM | > 240 µM | 120 µM | 120 µM | – |
| H-WKKWWKRRW-OH | 23 µM | 0.19 | 46 µM | 46 µM | 46 µM | 46 µM | 5.8 µM | 1.4 µM | 23 µM | 23 µM | 2.9 µM | 186 µM | 46 µM | 1.4 µM | 2.9 µM | 93 µM | > 186 µM | > 186 µM | 12 µM | 5.8 µM | MIC [5]: 93 µM |
| H-RKRLKWWIY-OH | 25 µM | 0.18 | 50 µM | 50 µM | 50 µM | 50 µM | 6.3 µM | 3.2 µM | 13 µM | 6.3 µM | 6.3 µM | > 202 µM | 50 µM | 6.3 µM | 6.3 µM | 50 µM | > 202 µM | 202 µM | 13 µM | 3.2 µM | MIC [5]: 50 µM |
| H-RWRRWKWWL-OH | 2.9 µM | 0.08 | 12 µM | 12 µM | 5.8 µM | 12 µM | 0.3 µM | 0.7 µM | 5.8 µM | 5.7 µM | 2.9 µM | 46 µM | 11 µM | 2.9 µM | 2.9 µM | 23 µM | 92 µM | 92 µM | 5.7 µM | 1.4 µM | MIC [5]: 23 µM |
| H-WKRWWKKWR-OH | 23 µM | 0.2 | 46 µM | 46 µM | 23 µM | 46 µM | 5.8 µM | 1.4 µM | 93 µM | 23 µM | 2.9 µM | 186 µM | 46 µM | 5.8 µM | 5.8 µM | 93 µM | > 186 µM | > 186 µM | 23 µM | 5.8 µM | MIC [5]: 93 µM |
| H-RLARIVVIRVAR-OH | 48 µM | – | 192 µM | 95 µM | 95 µM | 95 µM | 12 µM | 3 µM | 24 µM | 24 µM | 24 µM | 192 µM | 192 µM | 24 µM | 24 µM | 12 µM | 48 µM | 48 µM | 12 µM | 3 µM | MIC [5]: 192 µM |
| H-AIRRWRIRK-OH | > 217 µM | 4.62 | – | – | > 217 µM | > 217 µM | 217 µM | 108 µM | 108 µM | 108 µM | 108 µM | > 217 µM | > 217 µM | 54 µM | 54 µM | > 217 µM | > 217 µM | > 217 µM | 108 µM | 14 µM | – |
| H-AWRFKNIRK-OH | > 223 µM | 9.2 | – | – | > 223 µM | > 223 µM | 111 µM | > 223 µM | > 223 µM | > 223 µM | 223 µM | > 223 µM | > 223 µM | 223 µM | > 223 µM | > 223 µM | > 223 µM | > 223 µM | > 223 µM | 223 µM | – |
| H-VVLKIVRRF-OH | > 241 µM | 25 | – | – | > 241 µM | > 241 µM | 241 µM | 60 µM | 241 µM | > 241 µM | 241 µM | > 241 µM | > 241 µM | 241 µM | 241 µM | 241 µM | > 241 µM | > 241 µM | 241 µM | 60 µM | – |
| H-GSRRFGWNR-OH | – | 8.1 | – | – | – | – | – | – | – | – | – | – | – | – | – | – | – | – | – | – | – |
| H-IWIWRKLRW-OH | – | 0.46 | – | – | – | – | – | – | – | – | – | – | – | – | – | – | – | – | – | – | – |
